# Assay results from article PMC3361572 (Chemistry & biology, 2012).
# pIC50: −log10 of the molar value.
# Experiments:
# [1] = test system: other rat brain serine hydrolases; experiment: competitive ABPP, rat brain proteome, other serine hydrolases; assay type: biochemical
# Procedure, shortened: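 Rat brain proteome was preincubated with test compound, then labelled with the serine hydrolase-directed probe FP-rhodamine. Proteins were separated by SDS-PAGE and scanned by in-gel fluorescence. Inhibition of individual serine hydrolases was scored as reduced probe labelling.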
# [2] = target: T1, ABHD6 (Rattus norvegicus, UniProt Q5XI64); experiment: competitive ABPP, rat brain membrane proteome; assay type: biochemical; conditions: rat brain serine hydrolase activities, full ABPP gel
# T1 sequence (Q5XI64 1-337): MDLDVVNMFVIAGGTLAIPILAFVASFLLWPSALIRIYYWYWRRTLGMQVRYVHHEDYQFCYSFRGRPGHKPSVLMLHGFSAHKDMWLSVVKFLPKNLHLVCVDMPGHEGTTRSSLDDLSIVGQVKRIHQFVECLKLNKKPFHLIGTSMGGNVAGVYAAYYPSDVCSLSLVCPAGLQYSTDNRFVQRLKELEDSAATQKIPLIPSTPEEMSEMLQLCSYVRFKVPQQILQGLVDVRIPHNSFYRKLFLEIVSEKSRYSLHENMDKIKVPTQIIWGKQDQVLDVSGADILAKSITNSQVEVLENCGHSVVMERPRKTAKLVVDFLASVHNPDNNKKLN
# Procedure, shortened: (§1)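 Brain (mouse or rat) or mouse lung proteomes were preincubated with the test compound, then treated with the serine hydrolase probe FP-Rh. Samples were separated by SDS-PAGE and read by in-gel fluorescence scanning. Inhibition was taken as reduced FP-Rh labelling of MAGL, ABHD6, FAAH or CES bands, and IC50 values were calculated from quantified gel bands. Three independent experiments.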
# [3] = target: T2, hFAAH (Homo sapiens, UniProt O00519); experiment: competitive ABPP, proteomes of transiently transfected HEK293T cells; assay type: biochemical
# T2 sequence (O00519 1-579): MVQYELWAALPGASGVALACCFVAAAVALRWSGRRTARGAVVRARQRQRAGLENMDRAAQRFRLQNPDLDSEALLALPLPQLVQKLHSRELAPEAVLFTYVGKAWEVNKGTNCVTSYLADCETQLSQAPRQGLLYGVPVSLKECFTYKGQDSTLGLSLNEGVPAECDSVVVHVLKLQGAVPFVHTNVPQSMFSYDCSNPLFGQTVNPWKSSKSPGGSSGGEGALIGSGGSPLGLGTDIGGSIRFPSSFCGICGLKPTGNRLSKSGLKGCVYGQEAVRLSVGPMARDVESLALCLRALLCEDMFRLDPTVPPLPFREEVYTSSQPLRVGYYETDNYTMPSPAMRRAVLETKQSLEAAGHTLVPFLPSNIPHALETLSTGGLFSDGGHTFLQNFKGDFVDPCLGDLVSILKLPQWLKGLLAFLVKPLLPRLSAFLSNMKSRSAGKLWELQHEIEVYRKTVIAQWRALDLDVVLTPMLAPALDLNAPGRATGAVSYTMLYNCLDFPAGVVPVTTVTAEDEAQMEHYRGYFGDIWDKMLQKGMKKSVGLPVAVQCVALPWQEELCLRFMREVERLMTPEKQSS
# [4] = target: T3, MAGL (Mus musculus, UniProt O35678); experiment: 2-AG hydrolytic activity of brain tissue from treated mice; assay type: in vivo; conditions: KML29-treated mice, 1–40 mg kg^−1 p.o.
# T3 sequence (O35678 1-303): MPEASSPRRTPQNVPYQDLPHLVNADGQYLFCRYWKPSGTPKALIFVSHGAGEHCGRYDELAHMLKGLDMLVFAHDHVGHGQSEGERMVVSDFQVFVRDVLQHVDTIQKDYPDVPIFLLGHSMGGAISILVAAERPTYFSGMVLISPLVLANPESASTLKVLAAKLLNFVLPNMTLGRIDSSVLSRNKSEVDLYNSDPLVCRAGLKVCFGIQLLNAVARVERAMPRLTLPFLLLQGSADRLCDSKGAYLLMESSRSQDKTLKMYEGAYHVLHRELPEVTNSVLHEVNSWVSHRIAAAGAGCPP
# [5] = target: T2, hFAAH; experiment: substrate hydrolysis assay; assay type: biochemical
# [6] = target: T4, MAGL (Rattus norvegicus, UniProt Q8R431); experiment: competitive ABPP, rat brain membrane proteome; assay type: biochemical
# T4 sequence (Q8R431 1-303): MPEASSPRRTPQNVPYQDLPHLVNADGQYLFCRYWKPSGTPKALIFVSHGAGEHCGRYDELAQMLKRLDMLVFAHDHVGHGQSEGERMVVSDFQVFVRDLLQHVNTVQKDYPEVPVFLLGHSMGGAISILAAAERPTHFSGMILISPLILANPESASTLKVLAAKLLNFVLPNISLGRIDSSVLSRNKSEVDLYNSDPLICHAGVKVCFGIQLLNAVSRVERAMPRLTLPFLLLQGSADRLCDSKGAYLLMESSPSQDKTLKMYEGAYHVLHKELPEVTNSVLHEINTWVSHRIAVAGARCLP
# Procedure, shortened: as §1
# [7] = target: T4, MAGL; experiment: competitive ABPP of peripheral tissues from KML29-treated rats; assay type: in vivo; conditions: 4 h
# Procedure, shortened: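 Wistar rats were injected i.p. with the test compound (1–40 mg kg−1) or vehicle. Vehicle was saline:emulphor:ethanol 18:1:1, with prolonged sonication and mild heating to dissolve. Rats were killed at 4 h. Brain, liver, lung and spleen proteomes were labelled with FP-Rh, separated by SDS-PAGE and scanned for in-gel fluorescence. Inhibition was scored as reduced probe labelling. n = 3 rats/group.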
# [8] = target: T3, MAGL; experiment: competitive ABPP, mouse brain membrane proteome; assay type: biochemical
structure (smiles),measurement,setting,value
O=C(OC(C(F)(F)F)C(F)(F)F)N1CCC(C(O)(c2ccc3c(c2)OCO3)c2ccc3c(c2)OCO3)CC1 [KML29],additional off-target reactivity with other rat brain serine hydrolases,[1],did not detect any additional off-target reactivity
same,concentrations with inhibition of ABHD6,[2],> 1 µM
same,cross-reactivity with hFAAH (competitive ABPP),[3]; lysates of HEK293T cells transfected with hFAAH,no-detectable cross-reactivity with hFAAH
same,pIC50,"[3]; read-out: IC50 (95% CI), human FAAH, competitive ABPP, transfected HEK293T cell proteome",< 4.30
same,residual MAGL activity in brain proteomes (substrate assay),[4],dose-dependent inhibition of MAGL
same,AEA hydrolysis by hFAAH,[5],undiminished AEA hydrolysis up to 50 μM
same,selectivity for rat MAGL relative to rat ABHD6,"[6]; rat brain homogenates, competitive ABPP",> 20 fold
same,inhibitor concentrations with selective inhibition of MAGL,"[6]; rat brain serine hydrolase activities, full ABPP gel",≤ 1 µM
same,pIC50,"[6]; read-out: IC50 (95% CI), rat MAGL, competitive ABPP, rat brain membrane proteome",7.37
same,MAGL inhibition in lung and spleen,[7]; 5 mg kg^−1 i.p.,complete MAGL inhibition
same,MAGL inhibition in liver,[7]; 20 mg kg^−1 i.p.,complete MAGL inhibition
same,selectivity for MAGL relative to ABHD6,"[8]; mouse brain proteome, competitive ABPP",greater than 100 fold
same,inhibitor concentrations with selective inhibition of MAGL,"[8]; mouse brain serine hydrolase activities, full ABPP gel",≤ 1 µM
